Source: PubChem BioAssay (Broad Institute)
The list is not random: actives were taken first. Their share in the collection is about 2.7%.
CaV13 ICDI inh – Disruptors of the CACNA1D IQ motif to Ca2+-dependent inactivation inhibitor domain association, primary screening, Förster resonance energy transfer in intact living …. inhibition, % at 12.3 µM. hit rate 0.098% among 340,000. HEK cells, CFP/YFP FRET ICDI-IQ, plate reader, 10 min; percent FRET-ratio fall versus neutral wells;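 active = mean replicate inhibition of at least 30% and at least 1% of replicates passing that level; inconclusive = only one of the two criteria is met; inactive = neither criterion is met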
SIRT5 block – SIRT5 desuccinylase inhibitors, primary screen, biochemical, fluorescence imaging, single point, set 5 | NAD-dependent protein deacylase sirtuin-5, mitochondrial (Homo sapiens), Q9NXA8 | hit rate 1.1% among 330,000 | AID 652115, 2013 | inhibition, % at 15 µM | Purified SirT5, succinyl-peptide AMC, trypsin-coupled fluorescence; in the data active = inhibition above about 15%; inconclusive = no clear call, values can overlap the other calls
S100A4 MyoIIA – inhibitors of S100A4-myosin IIA peptide binding, primary screen, biochemical, fluorescence polarization, TAMRA-MyoIIA peptide; hit rate 0.14% among 360,000; Protein S100-A4 (Homo sapiens), P26447; inhibition, % at 10.7 µM; AID 652163, 2013;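 active = mean inhibition of at least 70% across replicates, with every replicate also reaching that level; inconclusive = mean inhibition reaches 70% but some replicates fall short; inactive = mean inhibition below 70%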
Target sequence (P26447 whole entry, looked up): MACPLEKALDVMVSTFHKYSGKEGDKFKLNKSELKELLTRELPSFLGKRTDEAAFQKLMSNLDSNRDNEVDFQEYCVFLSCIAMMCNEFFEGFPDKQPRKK
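Material: human S100A4 monomer with TAMRA-labelled myosin IIA peptide; buffer or medium: HEPES pH 7.2 with CaCl2, KCl, NaCl, DTT, Triton; compound dosing: one concentration per compound; schedule: 5 min incubation before reading; benchmarks: neutral control DMSO, positive control TFP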
DENV2 CPE rescue – inhibitors of DENV2 cytopathic effect, primary screen, cell-based, plate reader, single concentration; DENV2-infected cells, cytopathic effect rescue; CPE inhibition, % at 9.99 µM; hit rate 1.7% among 350,000; AID 651640, 2012; in the data active = CPE inhibition above about 20%, passing the limit was not always enough; inconclusive = no clear call, values can overlap the other calls; tested in BHK-21 cells
MLL AF4-AF9 inh – inhibitors of AF4 peptide binding to AF9, primary screen, biochemical, AlphaScreen, biotin-AF4 peptide, FLAG-AF9, single point. AID 651704, 2012. hit rate 0.47% among 350,000. inhibition, % at 10 µM;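 active = every replicate reaching a set inhibition limit, whatever the replicate mean, cut at about 25% in these data; inconclusive = mean inhibition reaches that limit but some replicates miss it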
Target sequence (P42568 whole entry, looked up): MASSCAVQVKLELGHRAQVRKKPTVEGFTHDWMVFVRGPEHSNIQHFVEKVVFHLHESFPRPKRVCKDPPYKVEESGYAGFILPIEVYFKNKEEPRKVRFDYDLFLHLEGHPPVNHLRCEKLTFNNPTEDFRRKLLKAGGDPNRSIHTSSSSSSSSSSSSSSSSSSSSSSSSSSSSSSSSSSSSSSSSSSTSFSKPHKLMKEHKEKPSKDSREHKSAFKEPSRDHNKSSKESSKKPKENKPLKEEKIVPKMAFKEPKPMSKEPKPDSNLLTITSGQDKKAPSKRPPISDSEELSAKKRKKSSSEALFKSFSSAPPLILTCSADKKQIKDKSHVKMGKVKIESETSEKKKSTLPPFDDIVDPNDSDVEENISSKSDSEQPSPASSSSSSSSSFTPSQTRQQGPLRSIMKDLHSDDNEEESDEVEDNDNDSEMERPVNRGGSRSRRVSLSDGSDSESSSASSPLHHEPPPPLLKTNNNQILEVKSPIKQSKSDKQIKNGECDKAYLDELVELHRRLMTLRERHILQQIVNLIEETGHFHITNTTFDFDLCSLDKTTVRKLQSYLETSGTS
Hits are given with their value; i = inactive; ? = inconclusive; nt = no result given; ! = not confirmed by another sample.

SMILES | CaV13 ICDI inh | SIRT5 block | S100A4 MyoIIA | DENV2 CPE rescue | MLL AF4-AF9 inh
COc1ccccc1CN1CC(C(=O)NCc2nccn2C)CCC1=O (configuration not stated) | i | i | i | 31.1 | i
Cc1ccc(S(=O)(=O)Nc2ccc3c(c2)C(=O)N([C@@H](C)CO)C[C@@H](C)[C@H](CN(C)S(=O)(=O)c2cn(C)cn2)OCCCC[C@@H](C)O3)cc1 | nt | i | i | 21 | i
CN(C)CC/C=C1\c2ccccc2Sc2cc(F)c(Cl)cc21 | i | i | i | i | 27.8
C[C@H]1CN([C@@H](C)CO)S(=O)(=O)c2ccc(C#Cc3ccccc3)cc2O[C@H]1CN(C)C(=O)Nc1ccccc1 | nt | i | i | i | i
NC(=O)CCn1c(C(=O)c2cc(Cl)c(N)c(Cl)c2)c2ccccc2[n+]1[O-] | i | i | i | i | i
C[C@@H]1CN([C@@H](C)CO)C(=O)c2cc(NC(=O)Nc3cccc4ccccc34)ccc2O[C@@H](C)CCCCO[C@H]1CN(C)CC1CCCCC1 | nt | i | i | 28 | i
COc1ccc(S(=O)(=O)Nc2ccc3c(c2)CC(=O)N([C@H](C)CO)C[C@H](C)[C@@H](CN(C)S(=O)(=O)c2cn(C)cn2)O3)cc1 | nt | i | i | i | i
COc1ccc(S(=O)(=O)N(C)C[C@@H]2Oc3ccc(NC(=O)Nc4ccccc4)cc3CC(=O)N([C@H](C)CO)C[C@H]2C)cc1 | nt | i | i | i | i
Cn1nc(C(C)(C)C)cc1N1C(=O)CCC1(C)C(=O)Nc1ccc2c(c1)OCCO2 (configuration not stated) | i | i | i | 24 | i
CCCC#Cc1ccc2c(c1)O[C@H](CN(C)C(=O)Nc1ccc(OC)cc1)[C@@H](C)CN([C@@H](C)CO)S2(=O)=O | nt | 17.9 | i | ? | i
COCCN(C(=O)COC(=O)c1cc2c(s1)CCC2)c1c(N)n(Cc2ccccc2)c(=O)[nH]c1=O | i | 15 | i | i | i
Cn1cnc(S(=O)(=O)N2C[C@H](O)COC[C@@H]3O[C@@H](CC(=O)N4CCN(c5ccccc5)CC4)CC[C@H]32)c1 | nt | i | i | i | i
COC(=O)CCCC1=CC2=CC(=O)C(C)(OC(=O)c3cccs3)C(=O)C2=CN1CCc1c[nH]c2ccccc12 (configuration not stated) | i | i | i | i | i
O=C(Nc1cccc(C(F)(F)F)c1)OCCN1CCN(Cc2ccccc2)CCC1=O | i | nt | i | 70 | nt
COc1ccc([C@H]2C[C@@H](n3cc(C4CC4)nn3)[C@H](O)CN2Cc2cccs2)cc1 | i | i | i | 34.5 | i
O=C(COC(=O)c1cccc(S(=O)(=O)Nc2ccc(F)cc2)c1)NCCN1C(=O)CSC1=O | i | 17 | i | i | i
C[C@@H]1CCCCO[C@@H](CN(C)C(=O)Nc2ccc(F)cc2)[C@H](C)CN([C@H](C)CO)C(=O)c2cc(NC(=O)C3CCCCC3)ccc2O1 | nt | i | i | 32 | i
CSCCC(NS(=O)(=O)c1ccccc1F)C(=O)NNC(=O)c1csc(N2CCOCC2)n1 (configuration not stated) | i | 16.9 | i | i | i
CCCNC(=O)N(C)C[C@@H]1Oc2cc(C#Cc3ccccn3)ccc2S(=O)(=O)N([C@@H](C)CO)C[C@H]1C | nt | i | i | ? | i
O=C(CN1CCOCC1)N1CCCCN2[C@H](CO)[C@H](c3ccc(C#Cc4ccccc4F)cc3)[C@@H]2C1 | nt | i | i | 48 | i
COc1cccc(CNc2ccc3c(c2)ncn3C(C)C)c1OC | i | i | i | i | 47.9
CO[C@@H]1CN(C)C(=O)c2ccc(NS(=O)(=O)c3ccc(C)cc3)cc2OC[C@@H](C)N(Cc2ccccn2)C[C@H]1C | nt | i | i | i | i
COc1cccc(-c2cnc3c(c2)C(=O)N([C@@H](C)CO)C[C@H](C)[C@@H](CN(C)Cc2ccncc2)O3)c1 | nt | i | i | i | i
COc1ccccc1/C=C/C(=O)NCC(=O)N/N=C/c1ccc(C)o1 | i | 100 | i | i | i
COc1ccc(NC(=O)N2[C@@H]3CNC[C@H]2C3c2ccc(/C=C/c3ccccc3)cc2)cc1 (some centres not stated) | nt | i | i | 25 | i
SMILES | CaV13 ICDI inh | SIRT5 block | S100A4 MyoIIA | DENV2 CPE rescue | MLL AF4-AF9 inh
Cc1ccc(S(=O)(=O)NCC(=O)OCc2cc(=O)oc3cc(C)ccc23)cc1 | i | i | i | i | i
O=C(NCC[C@H]1CC[C@@H](NS(=O)(=O)c2ccc(F)cc2)[C@H](CO)O1)Nc1ccc(Cl)cc1 | nt | i | i | i | i
COCCN(C(=O)COC(=O)CCOc1ccccc1)c1c(N)n(Cc2ccccc2)c(=O)[nH]c1=O | i | i | i | i | i
CC(=O)N1[C@H](CO)[C@H](c2ccc(-c3cccnc3)cc2)[C@@H]1CNC(=O)C1CCC1 | nt | i | i | i | i
COc1ccc2c3c(n(C)c2c1)[C@H](CO)N(C(=O)c1ccccn1)CC31CN(C)C1 | nt | nt | i | i | i
C/C(N)=C(/C#N)C(=O)CSc1nnc(Nc2ccccc2)s1 | i | 18.2 | i | i | i
C[C@H](CO)N1C[C@H](C)[C@H](CN(C)C(=O)Nc2ccc3c(c2)OCO3)Oc2c(NS(=O)(=O)c3ccc(F)cc3)cccc2C1=O | nt | i | i | i | i
C[C@@H]1CN([C@H](C)CO)C(=O)c2cc(-c3ccncc3)cnc2O[C@H]1CN(C)C(=O)C1CCCCC1 | nt | i | i | ? | i
O=C(NCC[C@@H]1CC[C@@H](NS(=O)(=O)c2ccc(Cl)cc2)[C@@H](CO)O1)Nc1ccc(F)cc1 | nt | i | i | 33 | i
CCNC(=O)C[C@@H]1CC[C@@H]2[C@@H](COc3ccc(NC(=O)c4cscn4)cc3C(=O)N2C)O1 | nt | i | i | ? | i
COc1ccc(CN2C(=O)c3cccnc3C2Nc2cc(Cl)ccc2OC)cc1 (configuration not stated) | i | i | i | nt | nt
C[C@@H]1CCCCO[C@@H](CN(C)Cc2ccc(Cl)c(Cl)c2)[C@H](C)CN([C@@H](C)CO)C(=O)c2cc(NC(=O)NC3CCCCC3)ccc2O1 | nt | i | i | ? | i
C[C@@H]1CN([C@@H](C)CO)C(=O)c2cccc(NC(=O)c3ccncc3)c2O[C@@H]1CN(C)Cc1ccc(Oc2ccccc2)cc1 | nt | i | i | i | i
COc1ccc(NC(=O)N(C)C[C@H]2Oc3c(NC(=O)c4nc5ccccc5s4)cccc3C(=O)N([C@@H](C)CO)C[C@H]2C)cc1 | i | 20! | i | 32! | i
Cc1ccc(N(CC(=O)N2CCOCC2)S(C)(=O)=O)cc1Cl | i | 15.6 | i | i | i
O=C(C[C@H]1C[C@@H]2c3cc(NC(=O)NC4CCCC4)ccc3O[C@@H]2[C@@H](CO)O1)NCc1cccnc1 | nt | i | i | i | i
C[C@@H]1CN([C@@H](C)CO)C(=O)c2cc(NS(=O)(=O)c3ccc(Cl)cc3)ccc2O[C@@H](C)CCCCO[C@H]1CN(C)S(=O)(=O)c1ccc(Cl)cc1 | nt | nt | nt | i | nt
CCC(=O)Nc1ccc2c(c1)C(=O)N(C)C[C@@H](OC)[C@@H](C)CN(C(=O)NC(C)C)[C@H](C)CO2 | nt | i | i | i | i
CC1=NOC(=O)/C1=C\c1ccc(-c2ccc(Cl)c(C(=O)O)c2)o1 | i | 21.8 | i | i | i
